Assay results from different studies.
Each line is one published result; the experiments were not run side by side.
Sample: plasma

CCOc1ccc(Cc2cc([C@@H]3S[C@H](CO)[C@@H](O)[C@H](O)[C@H]3O)c(OC)cc2C)cc1
AUC(0-inf) (male human; oral, 5 mg, single dose, fasted): 2010 ng·h/mL

CC(C)(O)c1ccccc1-c1ccc2[nH]c(/C=C/c3ccc(C(F)(F)F)cc3)nc2c1
AUC(0-inf) (male human; oral, 30 mg, single dose, fasted): 5690 ng·h/mL

CS(=O)(=O)CCC#N
AUC(0-inf) (human; oral, 1000 mg, single dose, fasted): 930000 ng·h/mL

Cn1cc(-c2ccc(S(=O)(=O)[C@@H]3C[C@@H](C(=O)NC4(C#N)CC4)N(C(=O)C4(C(F)(F)F)CC4)C3)c(C(F)(F)F)c2)cn1
AUC(0-inf) (human; oral, 100 mg, single dose, fed): 12600 ng·h/mL

CCCOc1ccc([C@H]2CNC(=O)N2c2ccc3[nH]cnc3c2)cc1
AUC(0-inf) (human; oral, 200 mg, single dose, fasted, healthy volunteers): 2330 ng·h/mL

CCCCC[C@H](O)CC[C@@H]1[C@H]2Cc3cccc(OCC(=O)O)c3C[C@H]2C[C@H]1O
AUC(0-inf) (human; inhaled, 18 µg, single dose, healthy volunteers): 0.34 ng·h/mL

CC(C)(Sc1ccncc1-c1ccc(C#N)c2ccccc12)C(=O)O
AUC(0-inf) (male human; oral, 5 mg, single dose, fasted, healthy volunteers): 121 ng·h/mL

C[C@@]1(c2cc(NC(=O)c3ccc(C#N)cn3)ccc2F)C=CSC(N)=N1
AUC(0-inf) (human; oral, 30 mg, single dose): 2550 ng·h/mL

CC(=O)Oc1ccccc1C(=O)O
AUC(0-inf) (human; oral, 650 mg, healthy volunteers): 7690 ng·h/mL

CC(C)[C@](O)(c1ccc2cc(OC(F)F)c(OC(F)F)cc2c1)c1c[nH]nn1
AUC(0-inf) (female human; oral, 450 mg, single dose): 31100 ng·h/mL

COc1ccc(-n2nc(C(N)=O)c3c2C(=O)N(c2ccc(N4CCCCC4=O)cc2)CC3)cc1
AUC(0-inf) (male human; oral, 10 mg, single dose): 1630 ng·h/mL

CO[C@H]1CC[C@H](N2C(=O)CNc3ncc(-c4ccc(C(C)(C)O)nc4)nc32)CC1
AUC(0-inf) (human; oral, 60 mg, patients): 2070 ng·h/mL

O=C(Nc1c(Cl)cncc1Cl)c1ccc(OC(F)F)c(OCC2CC2)c1
AUC(0-inf) (human; oral, 0.375 mg, single dose, fasted): 48.7 ng·h/mL

Nc1ccc(-c2nc([C@H]3CCc4cc(-c5cc(Cl)ccc5-n5cnnn5)cc(=O)n43)c(F)[nH]2)c(F)n1
AUC(0-inf) (human; oral, 80 mg, single dose, fasted): 17500 ng·h/mL

O=C(/C=C/c1cccc(S(=O)(=O)Nc2ccccc2)c1)NO
AUC(0-inf) (human; intravenous, 1900 mg/m², patients): 72800 ng·h/mL

CC(C)n1cc(C#N)c2cc(-n3cc(C(=O)O)cn3)ccc21
AUC(0-inf) (human; oral, 50 mg, single dose, fasted, healthy volunteers): 7120 ng·h/mL

COc1ccc([C@@H]2CN(C(=O)[C@@H](O)CO)C[C@@]2(C)[C@@H](C)O)cc1OC1CN(c2ccc(C)cn2)C1
AUC(0-inf) (human; oral, 0.5 mg, single dose, healthy volunteers): 211 ng·h/mL

C[C@@H](Oc1ccc(S(C)(=O)=O)cc1C(=O)N1C[C@@H]2C[C@]2(c2cc(C(F)(F)F)on2)C1)C(F)(F)F
AUC(0-inf) (human; oral, 25 mg, single dose): 12.2 µM·h

CCc1nc2c(C)cc(N3CCN(CC(=O)N4CC(O)C4)CC3)cn2c1N(C)c1nc(-c2ccc(F)cc2)c(C#N)s1
AUC(0-inf) (human; oral, 300 mg, single dose, fed, healthy volunteers): 14900 ng·h/mL

CN(C)CCCNC(=O)/C(=C/CCCCC(=O)NO)COc1cccc2ccccc12
AUC(0-inf) (human; intravenous, 250 mg/m², single dose): 37500 ng·h/mL
